Experimental data taken from ChEMBL document CHEMBL4270576, “Discovery of a benzenesulfonamide-based dual inhibitor of microsomal prostaglandin E2 synthase-1 and 5-lipoxygenase that favorably modulates lipid mediator biosynthesis in inflammation” (Eur J Med Chem, 2018).
Active and inactive are the calls of the source. No cut-off for these calls is given here.

Assays:
[1] = target: T1, Polyunsaturated fatty acid 5-lipoxygenase (Homo sapiens, UniProt P09917); assay: Inhibition of 5-LO in human neutrophils using arachidonic acid as substrate assessed as reduction in 5-LO product formation preincubated for 15 mins followed by substrate addition measured after 10 mins in presence of Ca2+ ionophore A23187 by HPLC analysis
T1 sequence (P09917 whole entry): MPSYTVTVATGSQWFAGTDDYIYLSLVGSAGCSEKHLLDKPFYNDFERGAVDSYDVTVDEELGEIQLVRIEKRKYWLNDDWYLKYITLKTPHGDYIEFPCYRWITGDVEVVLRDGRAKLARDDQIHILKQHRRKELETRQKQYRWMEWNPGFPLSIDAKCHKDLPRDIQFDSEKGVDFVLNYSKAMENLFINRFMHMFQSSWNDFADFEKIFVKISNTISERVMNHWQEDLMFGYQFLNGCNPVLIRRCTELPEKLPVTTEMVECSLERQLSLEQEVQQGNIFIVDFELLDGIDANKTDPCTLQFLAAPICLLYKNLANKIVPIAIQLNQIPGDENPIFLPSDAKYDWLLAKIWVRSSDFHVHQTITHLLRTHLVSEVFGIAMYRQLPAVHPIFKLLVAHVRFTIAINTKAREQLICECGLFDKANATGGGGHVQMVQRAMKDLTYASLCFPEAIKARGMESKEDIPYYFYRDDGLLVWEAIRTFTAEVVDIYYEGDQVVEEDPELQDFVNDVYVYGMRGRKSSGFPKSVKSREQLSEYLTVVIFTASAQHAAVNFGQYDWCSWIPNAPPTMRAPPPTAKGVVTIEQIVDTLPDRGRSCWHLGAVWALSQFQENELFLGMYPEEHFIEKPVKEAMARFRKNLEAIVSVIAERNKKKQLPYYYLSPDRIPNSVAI
Method in brief: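 Human neutrophils (5 × 10^6 in 1 ml PBS with 1 mg/ml glucose) pre-incubated 15 min at 37 °C with compound or 0.1% DMSO, then activated with 1 mM CaCl2 and 2.5 µM A23187, with or without 20 µM AA; 5-LO products measured after 10 min. Residual activity at 10 µM; IC50 by nonlinear regression from 4-5 concentrations; mean ± SEM, n=3-4.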

[2] = target: T2, Cytosolic phospholipase A2 (Homo sapiens) (UniProt P47712); assay: Inhibition of cPLA2alpha-mediated [3H]-arachidonic acid release in Ca2+ ionophore A23187-stimulated human neutrophils at 10 uM preincubated for 15 mins followed by Ca2+ ionophore A23187 stimulation measured after 5 mins by scintillation counting method
T2 sequence (whole entry): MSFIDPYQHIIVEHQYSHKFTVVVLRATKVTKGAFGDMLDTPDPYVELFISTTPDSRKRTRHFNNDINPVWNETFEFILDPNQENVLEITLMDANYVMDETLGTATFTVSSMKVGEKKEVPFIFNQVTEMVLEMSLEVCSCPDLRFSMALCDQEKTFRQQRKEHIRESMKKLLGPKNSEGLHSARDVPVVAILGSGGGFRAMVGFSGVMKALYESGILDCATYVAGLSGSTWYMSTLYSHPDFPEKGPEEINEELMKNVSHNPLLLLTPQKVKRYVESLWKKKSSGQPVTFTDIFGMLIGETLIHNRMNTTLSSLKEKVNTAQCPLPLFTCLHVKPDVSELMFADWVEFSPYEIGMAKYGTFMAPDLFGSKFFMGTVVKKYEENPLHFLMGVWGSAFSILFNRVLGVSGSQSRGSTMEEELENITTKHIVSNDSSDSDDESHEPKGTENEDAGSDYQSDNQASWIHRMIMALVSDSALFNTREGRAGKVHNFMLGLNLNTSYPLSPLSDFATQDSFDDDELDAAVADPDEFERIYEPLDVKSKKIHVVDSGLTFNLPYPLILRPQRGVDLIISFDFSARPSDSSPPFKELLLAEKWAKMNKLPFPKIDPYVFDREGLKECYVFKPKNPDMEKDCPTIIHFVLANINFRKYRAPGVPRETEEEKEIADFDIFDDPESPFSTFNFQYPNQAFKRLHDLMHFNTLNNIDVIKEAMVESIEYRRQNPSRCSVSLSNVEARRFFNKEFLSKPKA
Method in brief: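 Neutrophils (1 × 10^7) labelled with 5 nM [3H]-AA for 120 min at 37 °C, washed with fatty-acid-free BSA buffer, pre-incubated 15 min at 37 °C with compound or 0.1% DMSO, then stimulated with 2.5 µM A23187 for 5 min. Released [3H]-AA in supernatant counted by liquid scintillation; n=3-4.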

[3] = species on record: Homo sapiens; assay: Modulation of LO-mediated PDX level in human M2 macrophages derived from IL4-polarized human monocyte derived macrophages at 3 uM preincubated for 15 mins followed by Escherichia coli (O6:K2:H1) challenge for 90 mins by LC-MS/MS analysis
Method in brief: (§1)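 Monocytes differentiated 6 days with M-CSF (20 ng/ml), then polarized 48 h with IL-4 20 ng/ml (M2). Cells (2 × 10^6) in PBS/1 mM CaCl2 pre-incubated 15 min at 37 °C with 3 µM compound or 0.1% DMSO, then challenged with E. coli O6:K2:H1 (1:50) for 90 min. Lipid mediators extracted by SPE with deuterated internal standards and quantified by UPLC-MS/MS as % of vehicle.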

[4] = target: T3, Polyunsaturated fatty acid lipoxygenase ALOX15 (Homo sapiens) (UniProt P16050); assay: Modulation of 15-LO-mediated 17-HDHA level in human M2 macrophages derived from IL4-polarized human monocyte derived macrophages at 3 uM preincubated for 15 mins followed by Escherichia coli (O6:K2:H1) challenge for 90 mins by LC-MS/MS analysis; method in brief: as §1
T3 sequence (whole entry): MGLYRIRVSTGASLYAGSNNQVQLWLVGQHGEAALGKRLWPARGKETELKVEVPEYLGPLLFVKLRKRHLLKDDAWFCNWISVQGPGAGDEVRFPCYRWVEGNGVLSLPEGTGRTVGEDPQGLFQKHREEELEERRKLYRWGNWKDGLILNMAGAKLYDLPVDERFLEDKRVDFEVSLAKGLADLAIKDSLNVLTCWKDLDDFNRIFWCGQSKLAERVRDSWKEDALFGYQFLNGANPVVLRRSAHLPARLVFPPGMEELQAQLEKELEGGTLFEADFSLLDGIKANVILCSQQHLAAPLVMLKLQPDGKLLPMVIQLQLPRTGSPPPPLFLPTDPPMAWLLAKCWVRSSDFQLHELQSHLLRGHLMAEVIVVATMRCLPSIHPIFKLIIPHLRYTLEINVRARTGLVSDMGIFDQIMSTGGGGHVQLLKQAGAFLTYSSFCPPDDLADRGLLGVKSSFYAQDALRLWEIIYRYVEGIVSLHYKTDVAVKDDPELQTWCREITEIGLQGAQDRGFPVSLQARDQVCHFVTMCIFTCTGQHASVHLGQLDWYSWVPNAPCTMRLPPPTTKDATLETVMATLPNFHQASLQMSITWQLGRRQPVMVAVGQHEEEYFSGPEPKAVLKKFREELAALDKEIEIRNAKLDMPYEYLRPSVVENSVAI

IC50 [1]: 400 nM
inhibition [2]: inactive
Activity [3]: 125%
Activity [4]: 124%
SMILES: O=C(O)c1ccc(N(Cc2cccc(OCc3ccccc3)c2)S(=O)(=O)c2ccc(-c3ccccc3)cc2)cc1
